Laboratory results published in ChEMBL document CHEMBL4152262, “Design, synthesis and evaluation of novel multi-target-directed ligands for treatment of Alzheimer's disease based on coumarin and lipoic acid scaffolds” (Eur J Med Chem, 2018).

Assays:
[1] = Inhibition of soybean 15-LOX assessed as reduction in conversion of linoleic acid to 13-hydroperoxylinoleic acid by spectrophotometric method; set-up: species or system Glycine max
Method in brief: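 Soybean lipoxygenase type 1-B (final 167 U/mL) with compound (DMSO stock diluted in 0.1 M phosphate buffer pH 8) and linoleic acid (134 mM in ethanol) at room temperature. Formation of 13-hydroperoxylinoleic acid followed spectrophotometrically at 234 nm.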

Cholinesterase = Cholinesterase (Equus caballus, UniProt P81908); assay: Inhibition of equine serum BuChE using butyrylthiocholine iodide as substrate pretreated for 5 mins followed by substrate addition by Ellman's method
Chain of Cholinesterase (P81908 whole entry): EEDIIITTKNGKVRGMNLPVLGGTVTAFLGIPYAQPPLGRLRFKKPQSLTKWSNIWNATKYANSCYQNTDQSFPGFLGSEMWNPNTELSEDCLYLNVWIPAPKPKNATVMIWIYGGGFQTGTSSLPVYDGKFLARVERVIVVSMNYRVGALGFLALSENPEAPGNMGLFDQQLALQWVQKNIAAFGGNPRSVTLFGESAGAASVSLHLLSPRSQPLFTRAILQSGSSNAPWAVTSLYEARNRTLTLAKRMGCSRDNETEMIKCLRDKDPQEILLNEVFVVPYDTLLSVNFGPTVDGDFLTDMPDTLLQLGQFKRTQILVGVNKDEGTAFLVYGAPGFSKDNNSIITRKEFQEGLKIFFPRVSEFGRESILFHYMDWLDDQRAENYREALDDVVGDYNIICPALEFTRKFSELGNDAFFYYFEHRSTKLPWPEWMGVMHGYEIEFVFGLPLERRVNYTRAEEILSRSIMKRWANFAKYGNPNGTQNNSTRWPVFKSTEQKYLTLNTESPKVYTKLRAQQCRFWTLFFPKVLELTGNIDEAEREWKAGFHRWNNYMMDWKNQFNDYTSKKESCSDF
Method in brief: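 Ellman assay with horse serum BuChE (5 IU/mL) in 0.1 M phosphate buffer pH 8.0 with DTNB. Compound was preincubated with enzyme 5 min, then butyrylthiocholine iodide was added. Absorbance read at 412 nm. IC50 from a log concentration vs % inhibition curve; triplicate runs.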

PC-12 [2] = assay: Neuroprotection against H2O2-induced cell death in rat PC12 cells assessed as cell viability at 50 uM preincubated for 3 hrs followed by H2O2 stimulation measured after 2 hrs by MTT assay (reference value: 25.2 to 41.8%); assay type: functional; details: read-out: Activity
PC-12 [3] = assay: Neuroprotection against H2O2-induced cell death in rat PC12 cells assessed as cell viability at 20 uM preincubated for 3 hrs followed by H2O2 stimulation measured after 2 hrs by MTT assay (reference value: 25.2 to 41.8%); assay type: functional; details: read-out: Activity
PC-12 [4] = assay: Neuroprotection against H2O2-induced cell death in rat PC12 cells assessed as cell viability at 10 uM preincubated for 3 hrs followed by H2O2 stimulation measured after 2 hrs by MTT assay (reference value: 25.2 to 41.8%); assay type: functional; details: read-out: Activity
PC-12 [5] = assay: Neuroprotection against H2O2-induced cell death in rat PC12 cells assessed as cell viability at 1 uM preincubated for 3 hrs followed by H2O2 stimulation measured after 2 hrs by MTT assay (reference value: 25.2 to 41.8%); assay type: functional; details: read-out: Activity
PC-12 [6] = assay: Neuroprotection against H2O2-induced cell death in rat PC12 cells assessed as cell viability at 0.1 uM preincubated for 3 hrs followed by H2O2 stimulation measured after 2 hrs by MTT assay (reference value: 25.2 to 41.8%); assay type: functional; details: read-out: Activity
Acetylcholinesterase = Acetylcholinesterase (Electrophorus electricus, UniProt O42275); assay: Inhibition of electric eel AChE using acetylthiocholine iodide as substrate pretreated for 5 mins followed by substrate addition by Ellman's method
Chain of Acetylcholinesterase (O42275 whole entry): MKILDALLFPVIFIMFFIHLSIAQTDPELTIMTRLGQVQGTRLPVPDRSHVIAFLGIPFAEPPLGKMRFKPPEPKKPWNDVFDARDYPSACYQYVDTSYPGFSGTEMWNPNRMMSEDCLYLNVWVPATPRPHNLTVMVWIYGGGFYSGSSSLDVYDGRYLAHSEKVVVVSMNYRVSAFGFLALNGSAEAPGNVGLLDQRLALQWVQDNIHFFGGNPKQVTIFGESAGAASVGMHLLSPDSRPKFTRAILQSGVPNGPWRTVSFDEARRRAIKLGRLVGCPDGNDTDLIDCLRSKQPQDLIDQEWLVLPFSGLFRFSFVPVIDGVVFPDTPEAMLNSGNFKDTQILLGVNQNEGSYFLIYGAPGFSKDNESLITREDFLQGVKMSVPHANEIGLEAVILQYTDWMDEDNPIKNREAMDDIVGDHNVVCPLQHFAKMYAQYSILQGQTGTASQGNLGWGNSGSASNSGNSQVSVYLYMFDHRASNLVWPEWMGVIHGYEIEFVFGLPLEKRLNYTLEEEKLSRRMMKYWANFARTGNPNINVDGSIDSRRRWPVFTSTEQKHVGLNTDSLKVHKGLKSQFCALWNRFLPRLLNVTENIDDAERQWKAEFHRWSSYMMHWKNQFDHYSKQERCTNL

PC-12 [7] = assay: Neuroprotection against H2O2-induced cell death in rat PC12 cells assessed as cell viability at 5 uM preincubated for 3 hrs followed by H2O2 stimulation measured after 2 hrs by MTT assay (reference value: 25.2 to 41.8%); assay type: functional; details: read-out: Activity
PC-12 [8] = assay: Neuroprotection against H2O2-induced cell death in rat PC12 cells assessed as increase in cell viability preincubated for 3 hrs followed by H2O2 stimulation measured after 2 hrs by MTT assay; assay type: functional, cell-based

| Structure (SMILES) | IC50 [1] | IC50 (Cholinesterase) | viability at 50 µM (PC-12 [2]) | viability at 20 µM (PC-12 [3]) | viability at 10 µM (PC-12 [4]) | viability at 1 µM (PC-12 [5]) | viability at 0.1 µM (PC-12 [6]) | IC50 (Acetylcholinesterase) | viability at 5 µM (PC-12 [7]) | Activity (PC-12 [8]) |
| --- | --- | --- | --- | --- | --- | --- | --- | --- | --- | --- |
| O=C(CCCCC1CCSS1)NCc1cn(CCCOc2ccc3cc(-c4ccc(Cl)c(Cl)c4)c(=O)oc3c2)nn1 (configuration not stated) | > 100 µM | 73.5 µM | 54.8% | 51.2% | 49.6% | 42.4% | 38.1% | > 100 µM | 44.7% | Dose-dependent effect |
| O=C(CCCCC1CCSS1)NCc1cn(CCCOc2ccc3cc(-c4ccc(Cl)cc4)c(=O)oc3c2)nn1 (configuration not stated) | > 100 µM | > 100 µM | 79.4% | 75.6% | 67.8% | 49.3% | 40.9% | > 100 µM | 60.6% | Dose-dependent effect |
| COc1ccc(-c2cc3ccc(OCCCCn4cc(CNC(=O)CCCCC5CCSS5)nn4)cc3oc2=O)cc1 (configuration not stated) | > 100 µM | > 100 µM | 55.3% | 52.3% | 48.6% | 36.8% | 32.1% | > 100 µM | 44.9% | Dose-dependent effect |
| O=C(CCCCC1CCSS1)NCc1cn(CCCCCOc2ccc3cc(-c4ccccc4)c(=O)oc3c2)nn1 (configuration not stated) | > 100 µM | > 100 µM | 17.7% | 20.7% | 26.3% | 30.7% | 35.5% | > 100 µM | 28% | – |
| O=C(CCCCC1CCSS1)NCc1cn(CCCCOc2ccc3cc(-c4ccccc4)c(=O)oc3c2)nn1 (configuration not stated) | > 100 µM | > 100 µM | 20.5% | 26% | 30.5% | 34.8% | 38.6% | > 100 µM | 32.8% | – |
| CC(=O)c1cc2ccc(OCCCCCn3cc(CNC(=O)CCCCC4CCSS4)nn3)cc2oc1=O (configuration not stated) | > 100 µM | > 100 µM | 18.2% | 20.7% | 20.8% | 27.4% | 28.9% | > 100 µM | 22.2% | – |
| COc1ccc(-c2cc3ccc(OCCCCn4cc(CNC(=O)CCCCC5CCSS5)nn4)cc3oc2=O)cc1OC (configuration not stated) | > 100 µM | > 100 µM | 71.9% | 68.4% | 64% | 53% | 40.7% | > 100 µM | 57.2% | Dose-dependent effect |
| O=C(CCCCC1CCSS1)NCc1cn(CCCCOc2ccc3ccc(=O)oc3c2)nn1 (configuration not stated) | > 100 µM | > 100 µM | 75.8% | 69.8% | 65.1% | 45.9% | 40.5% | 65.5 µM | 52.8% | Dose-dependent effect |
| O=C(CCCCC1CCSS1)NCc1cn(CCCCOc2ccc3cc(-c4ccc(Cl)c(Cl)c4)c(=O)oc3c2)nn1 (configuration not stated) | > 100 µM | 10.3 µM | 69.5% | 62.9% | 58.9% | 49.3% | 39.6% | > 100 µM | 53.2% | Dose-dependent effect |
| COc1ccc(-c2cc3ccc(OCCCCCn4cc(CNC(=O)CCCCC5CCSS5)nn4)cc3oc2=O)cc1OC (configuration not stated) | > 100 µM | > 100 µM | 55% | 51.9% | 50.5% | 42.2% | 38.5% | > 100 µM | 46.9% | Dose-dependent effect |
| O=C(CCCCC1CCSS1)NCc1cn(CCCOc2ccc3cc(-c4ccc(Br)cc4)c(=O)oc3c2)nn1 (configuration not stated) | > 100 µM | > 100 µM | 74.7% | 69.1% | 63.3% | 42.8% | 39.5% | 46.5 µM | 57.3% | Dose-dependent effect |
| CCOC(=O)c1cc2ccc(OCCCn3cc(CNC(=O)CCCCC4CCSS4)nn3)cc2oc1=O (configuration not stated) | > 100 µM | > 100 µM | 49.2% | 42.1% | 36.1% | 28.3% | 28% | 55 µM | 32.4% | Dose-dependent effect |
| COc1ccc(-c2cc3ccc(OCCCn4cc(CNC(=O)CCCCC5CCSS5)nn4)cc3oc2=O)cc1 (configuration not stated) | > 100 µM | > 100 µM | 65.7% | 62% | 57.6% | 47.4% | 42% | 40.2 µM | 52.8% | Dose-dependent effect |
| O=C(CCCCC1CCSS1)NCc1cn(CCCCCOc2ccc3ccc(=O)oc3c2)nn1 (configuration not stated) | > 100 µM | > 100 µM | 84.9% | 78.5% | 71.3% | 57.2% | 46.3% | 70.6 µM | 64.5% | Dose-dependent effect |
| O=C(CCCCC1CCSS1)NCc1cn(CCCOc2ccc3cc(-c4ccccc4)c(=O)oc3c2)nn1 (configuration not stated) | > 100 µM | > 100 µM | 23.1% | 27.2% | 29.1% | 31.9% | 33.9% | > 100 µM | 29.8% | – |
| O=C(CCCCC1CCSS1)NCc1cn(CCCOc2ccc3cc(C(=O)O)c(=O)oc3c2)nn1 (configuration not stated) | > 100 µM | > 100 µM | 73.5% | 66.8% | 59.9% | 52.1% | 43.4% | > 100 µM | 57% | Dose-dependent effect |
| COc1ccc(-c2cc3ccc(OCCCCCn4cc(CNC(=O)CCCCC5CCSS5)nn4)cc3oc2=O)cc1 (configuration not stated) | > 100 µM | > 100 µM | 52.8% | 49% | 45.5% | 37.1% | 34.5% | > 100 µM | 41% | Dose-dependent effect |
| CC(=O)c1cc2ccc(OCCCn3cc(CNC(=O)CCCCC4CCSS4)nn3)cc2oc1=O (configuration not stated) | > 100 µM | > 100 µM | 40.7% | 39.8% | 38% | 35.5% | 34.6% | 54.6 µM | 37.5% | Dose-dependent effect |
| CCOC(=O)c1cc2ccc(OCCCCCn3cc(CNC(=O)CCCCC4CCSS4)nn3)cc2oc1=O (configuration not stated) | > 100 µM | > 100 µM | 40.7% | 39.5% | 38.3% | 35.1% | 34.4% | 59.7 µM | 36.4% | Dose-dependent effect |
| O=C(CCCCC1CCSS1)NCc1cn(CCCCCOc2ccc3cc(-c4ccc(Br)cc4)c(=O)oc3c2)nn1 (configuration not stated) | > 100 µM | > 100 µM | 53.6% | 52.3% | 48.4% | 43.7% | 41.8% | > 100 µM | 45.7% | Dose-dependent effect |
| O=C(CCCCC1CCSS1)NCc1cn(CCCCCOc2ccc3cc(-c4ccc(Cl)c(Cl)c4)c(=O)oc3c2)nn1 (configuration not stated) | > 100 µM | 7.8 µM | 66.2% | 65.5% | 59.4% | 50.6% | 39.7% | > 100 µM | 54.8% | Dose-dependent effect |
| O=c1c(O)c(-c2ccc(O)c(O)c2)oc2cc(O)cc(O)c12 [QUERCETIN] | – | – | 58.8% | 56.9% | 53.7% | 40.7% | 36.2% | – | 47.3% | – |
